Test results from PubChem BioAssay AID2434 (Vanderbilt High Throughput Screening Facility, 2010).
Calls of active or inactive are those of the source.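 How the source made its calls: active means an acetylcholine EC50 could be fitted from its dose curve with compound present at 10 µM; inactive means the rest.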

target: Muscarinic acetylcholine receptor M1 (Rattus norvegicus) (UniProt P08482); assay: M1 acetylcholine potency enhancement by modulators – cell-based, ACh fold-shift, calcium, CHO-K1, mechanism study (AID 2434); settings: CHO-K1 rat M1, Fluo-4 calcium
Method in brief: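 Assay system: Rat M1-expressing CHO-K1 cells, Fluo-4 loaded | Measured by: Fluo-4 calcium signal | Evaluation: Acetylcholine EC50 with compound compared to vehicle, variable-slope fits | Incubation: Dye loading 45–60 min at 37 °C, assay at 25 °C | Buffer or medium: HBSS assay buffer with HEPES and probenecid, pH 7.4 | Probe or stimulus: Eight-point acetylcholine dilution series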

Sequence of Muscarinic acetylcholine receptor M1 (Rattus norvegicus) (P08482 whole entry, looked up): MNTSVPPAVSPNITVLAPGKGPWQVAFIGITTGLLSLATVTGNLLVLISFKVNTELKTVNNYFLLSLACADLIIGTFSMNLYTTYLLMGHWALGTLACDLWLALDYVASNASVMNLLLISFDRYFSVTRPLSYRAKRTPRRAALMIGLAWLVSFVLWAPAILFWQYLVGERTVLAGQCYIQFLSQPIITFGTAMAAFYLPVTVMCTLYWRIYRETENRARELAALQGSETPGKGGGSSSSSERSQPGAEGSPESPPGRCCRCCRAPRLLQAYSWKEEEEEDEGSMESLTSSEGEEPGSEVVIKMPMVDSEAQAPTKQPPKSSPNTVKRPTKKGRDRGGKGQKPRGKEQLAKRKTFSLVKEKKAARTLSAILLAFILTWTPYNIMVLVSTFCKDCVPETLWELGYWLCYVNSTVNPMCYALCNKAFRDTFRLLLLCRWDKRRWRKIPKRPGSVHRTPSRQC

Compound | outcome
Cn1cc(-c2ccc(CN3C(=O)C(=O)c4ccccc43)c(F)c2)cn1 | inactive
Cc1cc(NC(=O)CS(=O)(=O)c2cn(Cc3cc(Br)ccc3F)c3ccccc23)no1 | active
Cc1cc(NC(=O)CS(=O)(=O)c2cn(Cc3cccc(-c4cn[nH]c4)c3)c3cc(F)cc(F)c23)no1 | active
Cn1cc(-c2cc(F)c(CN3C(=O)C(=O)c4ccccc43)c(F)c2)cn1 | inactive
